ChEMBL document CHEMBL3124926, “Identification of highly efficacious glucocorticoid receptor agonists with a potential for reduced clinical bone side effects” (J Med Chem, 2014)

What was measured:
Glucocorticoid receptor [1] = target: T1, Glucocorticoid receptor (Homo sapiens, UniProt P04150); assay: Transrepression activity at glucocorticoid receptor in human fibroblasts assessed as inhibition of IL-1-induced IL-6 production after 18 to 24 hrs
T1 sequence (P04150 whole entry): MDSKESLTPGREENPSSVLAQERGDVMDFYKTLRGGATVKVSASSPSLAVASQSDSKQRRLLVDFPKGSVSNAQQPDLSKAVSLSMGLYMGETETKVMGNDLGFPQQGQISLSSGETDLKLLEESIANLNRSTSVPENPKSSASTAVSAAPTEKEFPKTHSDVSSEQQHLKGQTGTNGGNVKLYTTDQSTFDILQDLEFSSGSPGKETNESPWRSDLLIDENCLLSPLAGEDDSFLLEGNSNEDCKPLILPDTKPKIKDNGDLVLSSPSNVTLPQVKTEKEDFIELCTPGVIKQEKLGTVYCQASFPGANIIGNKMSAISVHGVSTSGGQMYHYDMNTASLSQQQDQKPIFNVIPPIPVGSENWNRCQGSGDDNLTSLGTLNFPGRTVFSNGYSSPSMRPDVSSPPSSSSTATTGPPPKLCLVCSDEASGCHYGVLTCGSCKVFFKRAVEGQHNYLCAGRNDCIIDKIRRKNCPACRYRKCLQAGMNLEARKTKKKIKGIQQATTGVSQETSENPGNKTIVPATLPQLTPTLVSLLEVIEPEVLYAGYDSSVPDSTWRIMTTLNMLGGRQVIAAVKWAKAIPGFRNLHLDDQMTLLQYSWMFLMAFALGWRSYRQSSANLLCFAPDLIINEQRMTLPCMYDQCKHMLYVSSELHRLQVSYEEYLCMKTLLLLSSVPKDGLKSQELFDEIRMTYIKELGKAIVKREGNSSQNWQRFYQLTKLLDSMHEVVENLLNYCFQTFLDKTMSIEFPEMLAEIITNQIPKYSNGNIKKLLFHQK
How it was run: (§1)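 Human foreskin fibroblasts grown in Iscove's medium with 10% charcoal/dextran-treated FBS, plated at 20000/well two days before. Medium replaced, then compound (0.4% DMSO final) and recombinant human IL-1 (1 ng/mL final) added. 18–24 h at 37 °C; IL-6 in medium quantified by electrochemiluminescence, DELFIA or ELISA. IC50 by four-parameter fit of duplicate 11-point curves. Efficacy relative to dexamethasone (100%); top concentration 2 μM.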

Glucocorticoid receptor [2] = target: T1, Glucocorticoid receptor; assay: Competitive binding affinity to glucocorticoid receptor (unknown origin) expressed in baculovirus-infected cell system after 1 hr by fluorescence polarization assay in presence of tetramethylrhodamine-labeled dexamethasone
How it was run: (§2)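 Lysates of baculovirus-infected insect cells co-expressing receptor with HSP-70, HSP-90 and p23 (GR diluted 300-fold, MR 17-fold). Probe 5 nM tetramethylrhodamine-dexamethasone in TES/KCl/molybdate/EDTA/CHAPS/glycerol/DTT buffer, pH 7.4, 1% DMSO. 1 h at room temperature in the dark; fluorescence polarization read (ex 550/em 580 nm). Background set with 2 μM dexamethasone. IC50 from duplicate 11-point curves, four-parameter fit, mean of at least two determinations.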

[3] = target: T2, Mineralocorticoid receptor (Homo sapiens, UniProt P08235); assay: Competitive binding affinity to mineralocorticoid receptor (unknown origin) expressed in baculovirus-infected cell system after 1 hr by fluorescence polarization assay in presence of tetramethylrhodamine-labeled dexamethasone; how it was run: as §2
T2 sequence (P08235 whole entry): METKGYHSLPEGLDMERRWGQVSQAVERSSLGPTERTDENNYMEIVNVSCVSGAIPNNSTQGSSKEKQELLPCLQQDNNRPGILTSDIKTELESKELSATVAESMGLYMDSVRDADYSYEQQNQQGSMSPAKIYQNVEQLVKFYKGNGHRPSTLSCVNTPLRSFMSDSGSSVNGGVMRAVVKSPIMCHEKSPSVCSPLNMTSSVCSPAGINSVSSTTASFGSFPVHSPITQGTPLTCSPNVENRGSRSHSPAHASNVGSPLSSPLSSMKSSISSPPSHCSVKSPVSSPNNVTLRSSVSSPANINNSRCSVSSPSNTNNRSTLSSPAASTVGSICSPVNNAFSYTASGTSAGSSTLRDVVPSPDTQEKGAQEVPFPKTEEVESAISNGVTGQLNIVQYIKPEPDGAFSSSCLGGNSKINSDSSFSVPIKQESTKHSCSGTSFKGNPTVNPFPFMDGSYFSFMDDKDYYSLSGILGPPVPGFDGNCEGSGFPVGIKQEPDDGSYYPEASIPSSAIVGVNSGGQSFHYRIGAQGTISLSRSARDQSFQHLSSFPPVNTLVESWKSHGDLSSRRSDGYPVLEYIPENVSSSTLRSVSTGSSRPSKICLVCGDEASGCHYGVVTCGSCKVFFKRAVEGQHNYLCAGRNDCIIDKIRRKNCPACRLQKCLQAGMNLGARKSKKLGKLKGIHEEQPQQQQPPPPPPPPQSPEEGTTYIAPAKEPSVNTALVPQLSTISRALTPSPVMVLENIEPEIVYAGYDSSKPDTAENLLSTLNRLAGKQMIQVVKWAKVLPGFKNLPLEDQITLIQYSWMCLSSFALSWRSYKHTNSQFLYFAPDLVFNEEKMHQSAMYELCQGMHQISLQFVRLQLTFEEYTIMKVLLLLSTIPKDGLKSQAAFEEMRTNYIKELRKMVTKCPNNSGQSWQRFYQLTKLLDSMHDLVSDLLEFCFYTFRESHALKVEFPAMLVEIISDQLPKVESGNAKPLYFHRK

[4] = target: T3, Glucocorticoid receptor (Homo sapiens) (UniProt P04150); assay: Transrepression activity at glucocorticoid receptor in human fibroblasts assessed as inhibition of IL-1-induced IL-6 production at 2 uM after 18 to 24 hrs relative to dexomethasone; how it was run: as §1
T3 sequence (whole entry): T1 sequence (P04150 whole entry)

Progesterone receptor = target: T4, Progesterone receptor (Homo sapiens, UniProt P06401); assay: Competitive binding affinity to progesterone receptor (unknown origin) expressed in baculovirus-infected cell system after 1 hr by fluorescence polarization assay in presence of tetramethylrhodamine-labeled RU-486
T4 sequence (P06401 whole entry): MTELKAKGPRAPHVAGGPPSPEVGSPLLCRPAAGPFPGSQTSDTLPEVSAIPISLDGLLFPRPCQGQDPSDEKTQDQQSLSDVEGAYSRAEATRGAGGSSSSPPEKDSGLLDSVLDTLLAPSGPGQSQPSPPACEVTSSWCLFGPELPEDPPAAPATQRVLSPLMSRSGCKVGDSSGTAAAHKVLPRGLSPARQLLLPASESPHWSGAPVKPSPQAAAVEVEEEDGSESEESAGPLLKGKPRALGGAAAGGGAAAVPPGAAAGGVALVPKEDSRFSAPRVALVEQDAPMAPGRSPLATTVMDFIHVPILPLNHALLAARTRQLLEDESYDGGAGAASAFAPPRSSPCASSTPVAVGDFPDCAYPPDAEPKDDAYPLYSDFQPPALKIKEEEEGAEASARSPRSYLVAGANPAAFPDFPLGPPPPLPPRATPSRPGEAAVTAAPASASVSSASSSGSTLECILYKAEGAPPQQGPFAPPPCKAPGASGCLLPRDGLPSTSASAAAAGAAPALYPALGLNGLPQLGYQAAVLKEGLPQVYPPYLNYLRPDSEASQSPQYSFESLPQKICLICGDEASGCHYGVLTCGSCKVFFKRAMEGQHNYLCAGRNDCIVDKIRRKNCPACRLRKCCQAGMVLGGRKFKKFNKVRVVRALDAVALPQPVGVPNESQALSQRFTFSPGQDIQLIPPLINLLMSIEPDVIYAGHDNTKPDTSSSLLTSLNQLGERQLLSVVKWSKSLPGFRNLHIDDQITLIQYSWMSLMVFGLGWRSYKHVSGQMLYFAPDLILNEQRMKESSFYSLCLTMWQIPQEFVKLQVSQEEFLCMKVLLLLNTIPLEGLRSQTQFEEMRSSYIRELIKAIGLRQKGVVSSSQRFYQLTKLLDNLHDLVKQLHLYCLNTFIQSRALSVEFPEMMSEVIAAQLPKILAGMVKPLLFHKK
How it was run: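 PR from lysate of insect cells infected with receptor baculovirus alone, diluted 13-fold. Probe 5 nM tetramethylrhodamine-labeled RU-486 in pH 7.4 TES/KCl/molybdate buffer with 1% DMSO. 1 h at room temperature in the dark, then fluorescence polarization (ex 550/em 580 nm). Background set with 2 μM RU-486. IC50 from duplicate 11-point curves, four-parameter logistic fit, mean of at least two determinations.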

[5] = target: T3, Glucocorticoid receptor (Homo sapiens); assay: Agonist activity at glucocorticoid receptor in human […] cells assessed as suppression of vitamin D-induced osteocalcin production at 2 uM after 48 hrs by Gla-type osteocalcin ELISA relative to dexomethasone; assay type: cell-based
How it was run: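 MG-63 human osteosarcoma cells plated at 20000/well in DMEM/F-12 with 1% charcoal-filtered FBS and 10 μg/mL vitamin C. Medium refreshed next day, then vitamin D (10 nM final) added with compound (2 × 10−6 to 10−10 M), duplicates. Incubated 48 h at 37 °C; supernatant osteocalcin measured by Gla-type ELISA. Vitamin D-only wells = 100%. Max efficacy at 2 μM is relative to dexamethasone (100%).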

[6] = target: T3, Glucocorticoid receptor (Homo sapiens); assay: Agonist activity at glucocorticoid receptor in human HeLa cells transfected with luciferase gene linked to MMTV promoter assessed as induction of luciferase transactivation activity at 2 uM after 6 hrs by luminescence assay; assay type: cell-based
How it was run: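 HeLa cells stably carrying an MMTV-luciferase construct, plated the day before at 25000/well in DMEM with 3% FBS. Medium replaced, then compound added (0.2% DMSO final); 1 μM dexamethasone wells = 100% induction, vehicle = background. Incubated 6 h at 37 °C, 5% CO2. Luminescence read after lysis; activation expressed as % of positive control. Top concentration 2 μM.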

Row | SMILES | IC50 (Glucocorticoid receptor [1]) | IC50 (Glucocorticoid receptor [2]) | IC50 [3] | Emax [4] | IC50 (Progesterone receptor) | Emax [5] | Emax [6]
1 | Cc1ccc(F)cc1C(C)(C)CC(O)(Cc1cc2nc(-c3ccccc3)cnc2[nH]1)C(F)(F)F (configuration not stated) | 170 nM | 11 nM | > 2000 nM | 82% | > 2000 nM |  | 
2 | CC(C)(C[C@@](O)(Cc1cc2ccncc2[nH]1)C(F)(F)F)c1cc(F)ccc1O |  |  |  |  |  | 68% | 
3 | COc1ccc(-c2cncnc2)cc1C(C)(C)C[C@@](O)(Cc1cc2ccncc2[nH]1)C(F)(F)F |  |  |  |  |  | 45% | 
4 | Cc1ccc(F)cc1C(C)(C)CC(O)(Cc1cc2nc(C(C)C)ncc2[nH]1)C(F)(F)F (racemic) | 560 nM | 26 nM | > 2000 nM | 50% | > 2000 nM |  | 
5 | Cc1ccc(F)cc1C(C)(C)CC(O)(Cc1cc2nc(N3CCCC3)ncc2[nH]1)C(F)(F)F (racemic) | 130 nM | 18 nM | > 2000 nM | 76% | > 2000 nM |  | 
6 | Cc1ccccc1C(C)(C)CC(O)(Cc1cc2ncncc2[nH]1)C(F)(F)F (racemic) | 44 nM | 13 nM | 1100 nM | 69% | > 2000 nM |  | 
7 | CC(C)(CC(O)(Cc1cc2ncncc2[nH]1)C(F)(F)F)c1ccccc1S(C)(=O)=O (racemic) | 21 nM | 24 nM | > 2000 nM | 92% | > 2000 nM | 43% | 
8 | CC(C)(CC(O)(Cc1cc2ncncc2[nH]1)C(F)(F)F)c1cccc(S(C)(=O)=O)c1 (racemic) |  | 840 nM | > 2000 nM |  | > 2000 nM |  | 
9 | Cc1ccc(F)cc1C(C)(C)CC(O)(Cc1cc2nccnc2[nH]1)C(F)(F)F (racemic) | > 2000 nM | 57 nM | > 2000 nM |  | > 2000 nM |  | 

Further compounds by falling IC50 (Glucocorticoid receptor [2]), results first:

Row | IC50 (Glucocorticoid receptor [1]) | IC50 (Glucocorticoid receptor [2]) | IC50 [3] | Emax [4] | IC50 (Progesterone receptor) | Emax [5] | Emax [6] | SMILES
10 | 21 nM | 9 nM | > 2000 nM | 85% | > 2000 nM |  | 5% | COc1ccc(F)cc1C(C)(C)CC(O)(Cc1cc2ncncc2[nH]1)C(F)(F)F (racemic)
11 | 11 nM | 7 nM | 1150 nM |  | > 2000 nM | 42% |  | CC(C)(CC(O)(Cc1cc2ncncc2[nH]1)C(F)(F)F)c1cc(F)ccc1O (racemic)
12 | 24 nM | 7 nM | 1300 nM | 78% | 1400 nM | 26% |  | CC(C)(CC(O)(Cc1cc2ncncc2[nH]1)C(F)(F)F)c1cc(F)cc2c1OCC2 (racemic)
13 | 15 nM | 5 nM | 170 nM | 84% | 1400 nM |  |  | Cc1ccc(F)cc1C(C)(C)CC(O)(Cc1cc2nc(N3CCOCC3)ncc2[nH]1)C(F)(F)F (racemic)
14 | 10 nM | 4 nM | 160 nM | 82% | 1450 nM |  |  | COc1ccc(F)cc1C(C)(C)CC(O)(Cc1cc2cncnc2[nH]1)C(F)(F)F (racemic)
15 | 5 nM | 3 nM | 83 nM |  | 490 nM | 81% |  | Cc1ccc(F)cc1C(C)(C)CC(O)(Cc1cc2cnncc2[nH]1)C(F)(F)F (racemic)
